≈ marks a conversion by molar mass, not a printed value.
What was measured:
Assay type in all cases: functional
[1] = system: Staphylococcus aureus; assay: In vitro antibacterial activity against Gram-positive, Staphylococcus aureus 209 P
Method in brief: (§1)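 MIC in µg/mL, determined by a standard twofold serial dilution method on agar media.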

[2] = system: Escherichia coli; assay: In vitro for antibacterial activity against Gram-negative Escherichia coli […] JC-2.; method in brief: as §1
[3] = system: Pseudomonas aeruginosa; assay: In vitro antibacterial activity against Gram-negative Pseudomonas aeruginosa V-1.; method in brief: as §1

Row | MIC [1] [µg/mL] | MIC [2] [µg/mL] | MIC [3] [µg/mL] | Structure (SMILES)
1 | 0.78 (≈ 2.8 µM) | 0.39 (≈ 1.4 µM) | 50 (≈ 180 µM) | CCn1cc(C(=O)O)c(=O)c2cc(F)c(N(C)C)cc21
2 | 1.56 (≈ 3.96 µM) | 0.39 (≈ 0.989 µM) | 100 (≈ 254 µM) | CCn1cc(C(=O)O)c(=O)c2cc(Br)c(N3CCN(C)CC3)cc21
3 | 25 (≈ 72 µM) | 0.78 (≈ 2.24 µM) | 12.5 (≈ 36 µM) | CCn1cc(C(=O)O)c(=O)c2cc(SC)c(N3CCNCC3)cc21
4 | > 100 | 6.25 (≈ 21.3 µM) | 50 (≈ 170 µM) | CCn1cc(C(=O)O)c(=O)c2cc(F)c(NCCN)cc21
5 | 0.78 (≈ 2.16 µM) | 1.56 (≈ 4.32 µM) | 25 (≈ 69.2 µM) | CCn1cc(C(=O)O)c(=O)c2cc(F)c(N3CCN(C(C)=O)CC3)cc21 [4-N-ACETYL-1-PIPERAZINYL-NORFLOXACIN]
6 | 12.5 (≈ 46.4 µM) | 1.56 (≈ 5.79 µM) | 100 (≈ 371 µM) | CCn1cc(C(=O)O)c(=O)c2cc(F)c(Cl)cc21
7 | 1.56 (≈ 3.68 µM) | 3.13 (≈ 7.39 µM) | 25 (≈ 59 µM) | CCn1cc(C(=O)O)c(=O)c2cc(F)c(N3CCN(C(=O)c4ccccc4)CC3)cc21
8 | 0.78 (≈ 2.45 µM) | 1.56 (≈ 4.9 µM) | 50 (≈ 157 µM) | CCn1cc(C(=O)O)c(=O)c2cc(F)c(N3CCCCC3)cc21
9 | > 100 | 3.13 (≈ 12.5 µM) | > 100 | CCn1cc(C(=O)O)c(=O)c2cc(F)c(N)cc21 [7-AMINO-FLUOROQUINONE]
10 | 1.56 (≈ 3.43 µM) | 6.25 (≈ 13.8 µM) | > 100 | CCn1cc(C(=O)O)c(=O)c2cc(F)c(N3CCN(Cc4ccc([N+](=O)[O-])cc4)CC3)cc21
11 | 1.56 (≈ 4.46 µM) | 0.78 (≈ 2.23 µM) | 25 (≈ 71.5 µM) | CCn1cc(C(=O)O)c(=O)c2cc(Cl)c(N3CCN(C)CC3)cc21
12 | 6.25 (≈ 25.1 µM) | 0.39 (≈ 1.56 µM) | 50 (≈ 201 µM) | CCn1cc(C(=O)O)c(=O)c2cc(F)c(C)cc21 [NALDIXIC ACID]
13 | 12.5 (≈ 41.5 µM) | 0.78 (≈ 2.59 µM) | 3.13 (≈ 10.4 µM) | CCn1cc(C(=O)O)c(=O)c2ccc(N3CCNCC3)cc21
14 | 3.13 (≈ 9.39 µM) | 0.39 (≈ 1.17 µM) | 12.5 (≈ 37.5 µM) | CCn1cc(C(=O)O)c(=O)c2cc(F)c(N3CCNC(=O)C3)cc21 [3-OXO-1-PIPERAZINYL-NORFLOXACIN]
15 | 0.39 (≈ 1.09 µM) | 0.39 (≈ 1.09 µM) | 6.25 (≈ 17.4 µM) | C=CCN1CCN(c2cc3c(cc2F)c(=O)c(C(=O)O)cn3CC)CC1
16 | 0.78 (≈ 2.15 µM) | 0.1 (≈ 0.275 µM) | 6.25 (≈ 17.2 µM) | CCn1cc(C(=O)O)c(=O)c2cc(F)c(N3CCN(CCO)CC3)cc21

Row | MIC [1] [µg/mL] | MIC [2] [µg/mL] | MIC [3] [µg/mL] | Structure (SMILES)
17 | 0.39 (≈ 1.17 µM) | 0.2 (≈ 0.598 µM) | 12.5 (≈ 37.4 µM) | CCn1cc(C(=O)O)c(=O)c2cc(F)c(N3CCC(O)CC3)cc21
18 | – | 0.1 (≈ 0.288 µM) | 3.13 (≈ 9.01 µM) | CCN1CCN(c2cc3c(cc2F)c(=O)c(C(=O)O)cn3CC)CC1
19 | 0.2 (≈ 0.657 µM) | 0.39 (≈ 1.28 µM) | 12.5 (≈ 41.1 µM) | CCn1cc(C(=O)O)c(=O)c2cc(F)c(N3CCCC3)cc21
20 | 0.39 (≈ 1.11 µM) | 0.1 (≈ 0.285 µM) | 3.13 (≈ 8.91 µM) | CN1CCN(c2cc3c(cc2F)c(=O)c(C(=O)O)cn3CCF)CC1
21 | – | – | 12.5 (≈ 29.4 µM) | CCn1cc(C(=O)O)c(=O)c2cc(F)c(N3CCN(Cc4ccc(N)cc4)CC3)cc21
22 | 1.56 (≈ 4.32 µM) | 1.56 (≈ 4.32 µM) | 100 (≈ 277 µM) | CCn1cc(C(=O)O)c(=O)c2cc(F)c(N3CCC(C(N)=O)CC3)cc21
23 | 0.39 (≈ 0.952 µM) | 0.78 (≈ 1.9 µM) | 50 (≈ 122 µM) | CCn1cc(C(=O)O)c(=O)c2cc(F)c(N3CCN(Cc4ccccc4)CC3)cc21
24 | 1.56 (≈ 4.71 µM) | 0.1 (≈ 0.302 µM) | 3.13 (≈ 9.45 µM) | C=Cn1cc(C(=O)O)c(=O)c2cc(F)c(N3CCN(C)CC3)cc21
25 | > 100 | 25 (≈ 74.6 µM) | > 100 | CCn1cc(C(=O)O)c(=O)c2cc(F)c(NCCNC(C)=O)cc21 [7-ACETYLAMINOETHYL-AMINO-FLUOROQUINONE]
26 | 0.39 (≈ 1.08 µM) | 0.1 (≈ 0.277 µM) | 3.13 (≈ 8.66 µM) | CCn1cc(C(=O)O)c(=O)c2cc(F)c(N3CCC(N(C)C)CC3)cc21
27 | 1.56 (≈ 4.09 µM) | 0.78 (≈ 2.05 µM) | 1.56 (≈ 4.09 µM) | O=C(O)c1cn(Cc2ccccc2)c2cc(N3CCNCC3)c(F)cc2c1=O
28 | 0.78 (≈ 2.44 µM) | 0.2 (≈ 0.624 µM) | 12.5 (≈ 39 µM) | CCn1cc(C(=O)O)c(=O)c2cc(F)c(N3CCOCC3)cc21
29 | 0.39 (≈ 1.17 µM) | 0.1 (≈ 0.3 µM) | – | CCn1cc(C(=O)O)c(=O)c2cc(F)c(N3CCN(C)CC3)cc21 [PEFLOXACIN]
30 | 1.56 (≈ 4.49 µM) | 0.39 (≈ 1.12 µM) | 6.25 (≈ 18 µM) | CCn1cc(C(=O)O)c(=O)c2cc(F)c(N3CCN(C=O)CC3)cc21 [4-N-FORMYL-1-PIPERAZINYL-NORFLOXACIN]
31 | 25 (≈ 72.2 µM) | 0.78 (≈ 2.25 µM) | 12.5 (≈ 36.1 µM) | CCn1cc(C(=O)O)c(=O)c2cc([N+](=O)[O-])c(N3CCNCC3)cc21

Row | Structure (SMILES) | MIC [1] [µg/mL] | MIC [2] [µg/mL] | MIC [3] [µg/mL]
32 | CCn1cc(C(=O)O)c(=O)c2ccc(N3CCNCC3)c(Cl)c21.Cl | 3.13 | 0.39 | 6.25
33 | Cl.O=C(O)c1cn(CCO)c2cc(N3CCNCC3)c(F)cc2c1=O | 1.56 | 0.39 | 3.13
34 | Cl.O=C(O)c1cn(CCF)c2cc(N3CCNCC3)c(F)cc2c1=O | 1.56 | 0.1 | 0.78
35 | CCn1cc(C(=O)O)c(=O)c2ccc(C)nc21 [NALIDIXIC ACID] | > 100 | 3.13 (≈ 13.5 µM) | 100 (≈ 431 µM)
36 | CCn1cc(C(=O)O)c(=O)c2cc(C#N)c(N3CCNCC3)cc21 | 12.5 (≈ 38.3 µM) | 0.39 (≈ 1.2 µM) | 6.25 (≈ 19.2 µM)
37 | C=Cn1cc(C(=O)O)c(=O)c2cc(F)c(N3CCNCC3)cc21 | 3.13 (≈ 9.86 µM) | 0.1 (≈ 0.315 µM) | 0.39 (≈ 1.23 µM)
38 | CCn1cc(C(=O)O)c(=O)c2cc(Cl)c(N3CCNCC3)cc21.Cl | 1.56 | 0.2 | 3.13
39 | CCn1cc(C(=O)O)c(=O)c2cnc(N3CCNCC3)nc21 [PIPEMIDIC ACID] | 25 (≈ 82.4 µM) | 1.56 (≈ 5.14 µM) | 12.5 (≈ 41.2 µM)
40 | CCn1cc(C(=O)O)c(=O)c2cc3c(cc21)OCO3 [OXOLINIC ACID] | 3.13 (≈ 12 µM) | 0.1 (≈ 0.383 µM) | 25 (≈ 95.7 µM)
41 | C=CCn1cc(C(=O)O)c(=O)c2cc(F)c(N3CCNCC3)cc21.Cl | 3.13 | 0.2 | 1.56
42 | Cl.Cn1cc(C(=O)O)c(=O)c2cc(F)c(N3CCNCC3)cc21 | 6.25 | 0.39 | 1.56
43 | CCn1ccc(=O)c2cc(F)c(N3CCNCC3)cc21 | > 100 | > 100 | > 100
44 | CCOC(=O)c1cn(CC)c2cc(N3CCNCC3)c(F)cc2c1=O | 50 (≈ 144 µM) | 12.5 (≈ 36 µM) | 50 (≈ 144 µM)
45 | CCn1cc(C(=O)O)c(=O)c2cc(C)c(N3CCNCC3)cc21.Cl | 3.13 | 0.39 | 6.25
46 | CCn1cc(C(=O)O)c(=O)c2cc(Br)c(N3CCNCC3)cc21.Cl | 3.13 | 0.39 | 12.5
47 | CCn1cc(C(=O)O)c(=O)c2ccc(N3CCNCC3)c(F)c21.Cl | 12.5 | 0.78 | 1.56
48 | CCn1cc(C(=O)O)c(=O)c2cc(F)c(N3CCNCC3)cc21 [NORFLOXACIN] | 0.39 (≈ 1.22 µM) | 0.05 (≈ 0.157 µM) | 0.39 (≈ 1.22 µM)
49 | CCn1cc(C(=O)O)c(=O)c2cc(C(C)=O)c(N3CCNCC3)cc21 | 100 (≈ 291 µM) | 100 (≈ 291 µM) | > 100
50 | CCCn1cc(C(=O)O)c(=O)c2cc(F)c(N3CCNCC3)cc21.Cl | 1.56 | 0.2 | 3.13
51 | CCn1cc(C(=O)OC)c(=O)c2cc(F)c(N3CCNCC3)cc21 | 100 (≈ 300 µM) | 12.5 (≈ 37.5 µM) | 50 (≈ 150 µM)

From ChEMBL document CHEMBL1121603, “Structure-activity relationships of antibacterial 6,7- and 7,8-disubstituted 1-alkyl-1,4-dihydro-4-oxoquinoline-3-carboxylic acids” (1980)
